KCNK3 inh = human KCNK3 channel inhibitors, primary screen, CHO cells, FluxOR thallium flux, B-score | AID 602410, 2012 | 340,000 tested, 0.84% active | FluxOR fluorescence; hits give low values | B-score at 10 µM;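 active = B-score under library mean minus 4 SD, starting fluorescence ratio at most library mean plus 5 SD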;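 note: more negative B-score means stronger inhibition of thallium flux through KCNK3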
KCC2 mod = KCC2 cotransporter modulators, thallium flux, primary screen, cell-based, HEK293 KCC2, FluoZin-2 fluorescence, MLSMR; 190,000 tested, 2.2% active; B-score of Tl+ flux slope (higher = more flux/activation; lower = inhibition) at 10 µM; Solute carrier family 12 member 5 (Homo sapiens), Q9H2X9; AID 1456, 2008; KCC2 cells, thallium flux FluoZin-2 fluorescence;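 active = thallium flux slope and its plate-corrected score both differing from the plate sample mean at a set confidence after two filtering rounds, in either direction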;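 note: slope of fluorescence scaled to starting intensity during 10 to 20 s after thallium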
KCNK9 block = KCNK9 potassium channel inhibitors, primary screen, HEK293 cells, thallium flux. FluxOR thallium flux fluorescence; hits give low values. B-score at 10 µM. 310,000 tested, 1.2% active. AID 488922, 2010;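 active = ratio B-score over 3 SD below the library mean, with starting fluorescence within 5 SD of its mean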;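 note: negative B-score means less thallium flux so channel inhibition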
KCNQ1 block = inhibitors of human KCNQ1 channel, primary screen, cell-based, thallium flux, high-throughput. Potassium voltage-gated channel subfamily KQT member 1 (Homo sapiens), P51787. CHO-K1 KCNQ1, FluxOR thallium flux fluorescence; hits give high values. B-score at 10 µM. 310,000 tested, 1.3% active;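 active = compounds whose thallium flux B-score, printed positive for inhibition, exceeds three library SD while starting fluorescence stays within three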;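 note: channel opened by potassium depolarization with thallium stimulus after 20 min compound exposure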
Target sequence (P51787 whole entry, looked up): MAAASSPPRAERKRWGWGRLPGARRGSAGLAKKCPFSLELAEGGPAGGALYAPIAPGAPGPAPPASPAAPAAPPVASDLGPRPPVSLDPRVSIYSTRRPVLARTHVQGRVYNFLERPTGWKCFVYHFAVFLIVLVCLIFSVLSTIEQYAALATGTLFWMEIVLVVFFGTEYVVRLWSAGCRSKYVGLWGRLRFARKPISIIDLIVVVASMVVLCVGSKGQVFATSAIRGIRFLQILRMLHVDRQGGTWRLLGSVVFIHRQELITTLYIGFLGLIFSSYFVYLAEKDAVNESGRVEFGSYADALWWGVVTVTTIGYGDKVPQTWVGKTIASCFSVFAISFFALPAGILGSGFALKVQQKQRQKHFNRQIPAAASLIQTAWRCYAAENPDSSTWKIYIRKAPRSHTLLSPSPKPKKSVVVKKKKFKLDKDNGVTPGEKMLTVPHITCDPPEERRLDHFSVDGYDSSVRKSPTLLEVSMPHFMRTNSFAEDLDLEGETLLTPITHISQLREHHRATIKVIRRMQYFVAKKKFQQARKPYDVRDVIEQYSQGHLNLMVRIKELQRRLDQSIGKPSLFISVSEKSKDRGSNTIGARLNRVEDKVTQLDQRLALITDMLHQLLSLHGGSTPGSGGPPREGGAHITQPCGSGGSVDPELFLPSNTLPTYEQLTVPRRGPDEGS
KCNQ1 pot = potentiators or activators of KCNQ1 channel, primary screen, cell-based, thallium flux, high-throughput | CHO-K1 KCNQ1, thallium flux FluxOR fluorescence; hits give high values | B-score at 10 µM | 310,000 tested, 0.35% active;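 active = fluorescence ratio B-score, a plate-corrected score, at least three library SD, with initial intensity B-score within 5 SD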
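Schedule – 37 °C overnight plating, 90-min dark dye load, 20-min compound pretreatment · System – stable KCNQ1 CHO-K1 line · Probe or stimulus – thallium- and potassium-containing depolarizing buffer · Measured by – kinetic FluxOR fluorescence, 10 s baseline plus 110 s post-stimulus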
hERG rescue = hERG rescue from dofetilide block, primary screen, cell-based, CHO-hERG, FluxOR thallium flux, dofetilide IC70 | Voltage-gated inwardly rectifying potassium channel KCNH2 (Homo sapiens), Q12809 | 310,000 tested, 0.51% active | dofetilide IC70 present | activation (rescue from dofetilide block), less the hit threshold, % at 10 µM;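 active = activation above the mean of controls blocked by dofetilide plus 5 SD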;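 note: thallium influx through hERG after potassium depolarization seen as dye fluorescence rise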
KCNK9 inh conf = KCNK9 potassium channel inhibitors, confirmation, HEK293 cells, thallium flux, duplicate. 4,900 tested, 43% active. shares compounds with KCNK9 block. FluxOR thallium flux fluorescence. AID 492992, 2010. inhibition, % at 10 µM;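 active = thallium signal inhibited by more than 5 SD of the compound-free buffer control wells, on both duplicate plates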;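 note: 0% = assay buffer control wells without compound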
Kir2-1 spec = mouse Kir2.1 channel inhibition, confirmation, selectivity assay for KCNK9 modulator project, cell-based, HEK293, thallium flux; shares compounds with KCNK9 block; Kir2.1 cells, FluxOR thallium flux fluorescence; inhibition, % at 10 µM; 4,900 tested, 4% active; AID 492993, 2010;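 active = thallium signal drop more than 5 SD beyond the mean of the no-compound control wells, seen in both duplicate plates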;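 note: signal is fluorescence rise after thallium addition divided by baseline fluorescence; plate controls were assay buffer only for no effect and full block by chlorpromazine control for full effect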
HEK293 Tl ctr = thallium flux in non-induced HEK293 cells, confirmation, counter-screen for KCNK9 inhibitor project, cell-based, second counter screen, non-induced KCNK9-HEK293; FluxOR thallium flux; 4,900 tested, 40% active; shares compounds with KCNK9 block; inhibition, % at 10 µM;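 active = thallium signal drop beyond 5 SD of the untreated control mean, on both duplicate plates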;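 note: plate controls were buffer only IC0 wells for no effect and SID17386958 at its maximal inhibitory level for full effect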
Active calls of the source: *; i = inactive; . = no result shown. In the library only some 4.1% were active in any assay of this set; here they are far more common.

SMILES	KCNK3 inh	KCC2 mod	KCNK9 block	KCNQ1 block	KCNQ1 pot	hERG rescue	KCNK9 inh conf	Kir2-1 spec	HEK293 Tl ctr
COc1ccc(N2Cc3cccc(C(=O)NC(C)CCc4ccco4)c3C2=O)cc1 (stereo not drawn)	-9.9*	-2.2	-16*	i	i	-14	57%*	i	34%*
CN(C)CC/C=C1/c2ccc(F)cc2Sc2ccc(Cl)cc21	i	.	i	i	i	-18	i	50%*	i
Cc1cccc(OCCC(=O)Nc2ccc(N3CCOCC3)cc2N2CCOCC2)c1	i	.	.	.	.	.	.	.	.
O=C1OC(Oc2ccccc2)(c2ccccc2)c2ccccc21 (stereo not drawn)	i	.	-10*	i	i	-16	52%*	i	48%*
COc1cc(C(C)=O)ccc1OCC(=O)Nc1ccc(C)c(S(=O)(=O)N2CCCCCC2)c1	i	.	.	.	.	.	.	.	.
COc1ccc(C(=O)C2CCCN(C(=O)c3cccc(N(C)C)c3)C2)cc1OC (stereo not drawn)	i	.	i	i	i	-7	i	i	i
Cc1ccc(NC(=O)CSc2nc3ccccc3nc2N2CCCC2)cc1	i	.	i	i	i	-7	i	i	i
O=C(Nc1ccc(NC(=S)NC(=O)c2ccco2)cc1)c1ccccc1	i	.	i	i	i	-3	.	.	.
CCCN1CCCc2cc(CN(CCCN3CCOCC3)C(=O)Nc3ccc(OCC)cc3)ccc21	i	0.17	i	i	i	-1	i	i	i
CCN1/C(=C/c2sc(-c3ccccc3C)c[n+]2C)Sc2ccccc21	-10*	-1.3	-13*	11*	i	-52	69%*	64%*	28%*
CCSc1nc(O)cc(=O)[nH]1	i	.	i	i	i	-6	.	.	.
COc1ccc(C(=O)N2c3cc4c(cc3C(C)=CC2(C)C)OCO4)cc1	i	0.26	-11*	i	i	-9	26%*	i	42%*
Cc1ccc(S(=O)(=O)N2CCOCC2)cc1NC(=O)COC(=O)CCC(=O)c1ccc(F)cc1	i	.	.	.	.	.	.	.	.
C/C(=N\NC(=O)c1ccccc1F)c1ccc2c(c1)Nc1ccccc1S2	i	-0.83	-15*	i	i	0	i	i	28%*
O=C(CC(=O)c1ccccc1)Nc1cc(C(F)(F)F)ccc1Cl	i	-0.099	i	i	i	-6	.	.	.
N#CC1=C(S)N(c2ccccc2)C(c2ccc(-c3ccc(Cl)c(Cl)c3)o2)NC1=O (stereo not drawn)	i	.	i	i	i	-16	i	i	i
O=C(NNC(=O)c1ccco1)c1csc(N2CCOCC2)n1	i	.	i	i	i	-11	.	.	.
COC(=O)n1c(=O)oc2ccccc21	i	.	i	i	i	-8	.	.	.
COc1ccccc1NC(=S)N1CC(C)(C)C1=O	i	.	i	i	i	-10	.	.	.
CC(C)N1CCN(C(=O)c2ccc(OC3CCN(CCc4ccccc4)CC3)cc2)CC1	i	.	i	i	i	-9	.	.	.
Cc1ccc(C)n1-n1cnc2sc(-c3ccccc3)cc2c1=O	i	-1.9	-14*	i	i	-8	44%*	i	26%*
O=c1[nH]cnc2c1c(-c1ccccc1)cn2-c1cccc(Cl)c1	i	.	-13*	i	i	-4	52%*	i	i
COc1ccc(C(=O)NC(C)c2ccc(-n3ccnc3)cc2)cc1[N+](=O)[O-] (stereo not drawn)	i	.	i	i	i	-5	.	.	.
CC(C)CN1CCC(=O)N(CCOc2ccccc2)CC1	i	.	i	i	i	-5	.	.	.
COc1ccc(-n2nnnc2/C=C/Nc2cc(C(F)(F)F)ccc2OC)cc1	i	0.73	-12*	i	i	-9	34%*	i	43%*
SMILES	KCNK3 inh	KCC2 mod	KCNK9 block	KCNQ1 block	KCNQ1 pot	hERG rescue	KCNK9 inh conf	Kir2-1 spec	HEK293 Tl ctr
COc1ccc(CNC(=S)NCc2ccc(OC)cc2)cc1	i	-0.13	i	i	i	-8	.	.	.
CCCNC(=O)c1ccc(N2CCC3(CC2)CC(c2cccc(Br)c2)=NO3)c([N+](=O)[O-])c1	i	.	i	i	i	-31	.	.	.
COc1ccc(CNC(=O)c2oc3ccc(S(=O)(=O)N4CCOCC4)cc3c2C)cc1	i	.	i	i	i	-5	.	.	.
Cc1ccc(C)c(OCC(O)CN2CCN(CCN3C(=O)c4cccc5cccc(c45)C3=O)CC2)c1 (stereo not drawn)	i	0.47	i	i	i	-27	i	i	i
O=C(Nc1ccc(F)cc1)N(Cc1cccs1)Cc1cc2cc3c(cc2[nH]c1=O)OCO3	i	0.18	-11*	i	i	-7	i	i	42%*
CN(C)CC/C=C1\c2ccccc2Sc2ccc(Cl)cc21	i	0.32	i	i	i	-14	i	59%*	i
COc1ccc(NCc2nc3ccccc3n2CCOc2ccc(C)cc2)cc1	i	-2.6	-11*	i	i	0	70%*	48%*	52%*
O=C(NCc1ccccc1)c1onc(CSc2ccccn2)c1C(=O)NCc1ccccc1	i	-0.41	i	i	i	-6	i	i	i
CC1=NN(C(=S)Nc2ccccc2)C(c2ccccc2)C1 (stereo not drawn)	i	-0.31	i	i	i	-5	.	.	.
CCOC(=O)n1c(=O)n(Cc2ccc(Cl)cc2Cl)c2ccccc21	i	.	-17*	i	i	-8	76%*	i	i

High-throughput results as filed in PubChem.
